Source: ChEMBL document CHEMBL1128331, “New antianginal nitro esters with reduced hypotensive activity. Synthesis and pharmacological evaluation of 3-[(nitrooxy)alkyl]-2H-1,3-benzoxazin-4(3H)-ones” (J Med Chem, 1995)

How the values were obtained:
[1] = Partition coefficient (logP); type: physicochemical; conditions: octanol/water
Rattus norvegicus [2] = species: Rattus norvegicus; assay: Inhibition of vasopressin-induced ECG changes in rat; type: functional
In short: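 Urethane-anesthetized (1.25 g/kg ip) male Sprague-Dawley rats, lead II ECG. Arg8-vasopressin 1 IU/kg iv (1 mL/kg over 20 s) given 10 min after iv drug or vehicle (GTN 1 min before). T-wave rise measured in mV. 8 rats per dose; percent inhibition against mean control; ED50 from dose-effect regression line.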

Rattus norvegicus [3] = assay: Concentration required to reduce mean arterial blood pressure in rat after intravenous administration.; type: functional; conditions: Artery
In short: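 Male Sprague-Dawley rats (350-400 g), urethane 1.25 g/kg ip, tracheal cannula. Carotid catheter records mean arterial pressure continuously; heart rate taken from the pressure wave. Dosing through femoral vein, 1 mL/kg over 20 s. Change expressed as percent of basal; ED20 (dose giving 20% MABP fall) taken from the dose-response curve.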

Rattus norvegicus [4] = species: Rattus norvegicus; assay: Selectivity index as the ratio of doses requires to induce a reduction in MABP and that required to prevent ECG changes.; type: functional
In short: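 Ratio of the iv ED20 for a 20% fall in mean arterial pressure to the iv ED50 for preventing ECG changes, both measured in urethane-anesthetized rats.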

Oryctolagus cuniculus [5] = species: Oryctolagus cuniculus; assay: Vasorelaxation activity in the isolated endothelium-denuded rabbit aorta; type: functional
In short: (§1)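 Endothelium-denuded rabbit aortic strips, precontracted to a stable plateau, then given increasing concentrations cumulatively in the organ chamber; IC50 calculated from the concentration-response curves.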

Rattus norvegicus [6] = assay: Inhibition of methacholine-induced ECG changes in the anesthetized rat after oral administration.; type: functional
In short: (§2)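 Urethane-anesthetized male Sprague-Dawley rats, lead II ECG. Methacholine 8.0 µg in 0.02 mL over 1 s delivered into coronary arteries via a tube passed through the right carotid artery into the coronary ostia; S-T elevation measured in mV. Injection repeated at intervals after a single iv or oral dose. Five rats per dose; percent inhibition over basal; ED50.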

Oryctolagus cuniculus [7] = species: Oryctolagus cuniculus; assay: Compound was tested for vasorelaxation activity in the isolated endothelium-denuded rabbit aorta; type: functional; in short: as §1
Rattus norvegicus [8] = assay: Inhibition of methacholine-induced ECG changes in the anesthetized rat after intravenous administration.; type: functional; in short: as §2

Structure (SMILES) | logP [1] | ED50 (Rattus norvegicus [2]) | ED20 (Rattus norvegicus [3]) | Selectivity index (Rattus norvegicus [4]) | IC50 (Oryctolagus cuniculus [5]) | ED50 (Rattus norvegicus [6]) | IC50 (Oryctolagus cuniculus [7]) | ED50 (Rattus norvegicus [8])
O=C1c2cc([N+](=O)[O-])ccc2OCN1CCO[N+](=O)[O-] | 1.57 | 0.064 mg/kg | 0.076 mg/kg | 1.2 | 21 nM | – | – | –
O=C1c2ccc(C(F)(F)F)cc2OCN1CCO[N+](=O)[O-] | 2.73 | 0.0015 mg/kg | > 0.3 mg/kg | 200 | – | > 0.3 mg/kg | 220 nM | 0.082 mg/kg
CN(C)/C=N/c1ccc2c(c1)C(=O)N(CCO[N+](=O)[O-])CO2 | – | – | 1.27 mg/kg | 131 | 640 nM | > 0.3 mg/kg | – | 0.0171 mg/kg
O=C1c2ccccc2OCN1CCCCCO[N+](=O)[O-] | – | – | 0.73 mg/kg | 13 | 98 nM | – | – | –
O=C1c2ccccc2OCN1CCCO[N+](=O)[O-] | – | – | – | – | 77 nM | – | – | 0.001 mg/kg
Cc1cccc2c1OCN(CCO[N+](=O)[O-])C2=O | – | 0.0582 mg/kg | 0.88 mg/kg | 15 | 360 nM | – | – | –
O=C1c2cc(Cl)ccc2OCN1CCO[N+](=O)[O-] | 2.56 | 0.107 mg/kg | 0.088 mg/kg | 0.87 | 37 nM | – | – | –
O=C1c2ccc(Cl)cc2OCN1CCO[N+](=O)[O-] | 2.56 | – | 0.79 mg/kg | 72 | 70 nM | – | – | –
Cc1cccc2c1C(=O)N(CCO[N+](=O)[O-])CO2 | – | 0.0046 mg/kg | 0.3 mg/kg | 65 | 125 nM | – | – | > 0.01 mg/kg
Cc1ccc2c(c1)OCN(CCO[N+](=O)[O-])C2=O | 2.41 | – | 0.22 mg/kg | 17.5 | 110 nM | – | – | –
N#Cc1ccc2c(c1)C(=O)N(CCO[N+](=O)[O-])CO2 | 1.28 | – | > 0.3 mg/kg | 26 | 71 nM | – | – | –
COc1ccc2c(c1)C(=O)N(CCO[N+](=O)[O-])CO2 | 1.83 | 0.0051 mg/kg | > 1 mg/kg | 421 | 230 nM | 0.1 mg/kg | – | 0.013 mg/kg
Cc1ccc2c(c1)C(=O)N(CCO[N+](=O)[O-])CO2 | 2.41 | 0.006 mg/kg | 0.037 mg/kg | 8.6 | 35 nM | 0.142 mg/kg | – | 0.00041 mg/kg
COc1ccc2c(c1)OCN(CCO[N+](=O)[O-])C2=O | 1.83 | 0.002 mg/kg | 0.29 mg/kg | 147 | 47 nM | > 0.3 mg/kg | – | > 0.01 mg/kg
O=C(NCCO[N+](=O)[O-])c1cccnc1 [NICORANDIL] | – | 0.94 mg/kg | 0.16 mg/kg | – | – | 3 mg/kg | – | 0.047 mg/kg
O=[N+]([O-])OCC(CO[N+](=O)[O-])O[N+](=O)[O-] [NITROGLYCERIN] | – | 0.545 mg/kg | 0.0054 mg/kg | 0.01 | 16 nM | – | – | 0.036 mg/kg
O=C1c2ccccc2OCN1CCO[N+](=O)[O-] [SINITRODIL] | 1.85 | 0.0021 mg/kg | 0.19 mg/kg | 90 | 94 nM | 0.118 mg/kg | – | –
